# ChEMBL document CHEMBL1165950, “Design and synthesis of new potent anticancer pyrazoles with high FLT3 kinase inhibitory selectivity” (Bioorg Med Chem, 2010)
# Legend:
# Type in all cases: functional
# Conditions in all cases: read-out: Activity
# HOP-92 = experiment: Cytotoxicity against human HOP92 cells assessed as cell growth at 10 uM
# In short: (§1)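 Single-dose NCI-60 screen at 10 µM. Cells were grown in RPMI 1640 with 5% FBS and 2 mM L-glutamine, then treated for 48 h at 37 °C. Protein was measured by SRB staining with absorbance at 515 nm. Percentage growth was recorded, and inhibition percentage was calculated as 100 minus growth percentage.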
# LOX IMVI = experiment: Cytotoxicity against human LOXIMVI cells assessed as cell growth at 10 uM
# In short: (§2)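 NCI-60 screen: cells grown in RPMI 1640 with 5% FBS and 2 mM L-glutamine, plated at 5000–40,000 cells/well according to doubling time, and preincubated 24 h at 37 °C, 5% CO2. The single 10 µM dose (DMSO stock) was added, then incubated 48 h. Cells were TCA-fixed and stained with 0.4% SRB, read at 515 nm, and growth % calculated against time-zero and control plates.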
# IGROV-1 = experiment: Cytotoxicity against human IGROV1 cells assessed as cell growth at 10 uM; in short: as §1
# SK-MEL-28 = experiment: Cytotoxicity against human SK-MEL-28 cells assessed as cell growth at 10 uM; in short: as §2
# HCT-15 = experiment: Cytotoxicity against human HCT15 cells assessed as cell growth at 10 uM; in short: as §1
# NCI-H226 = experiment: Cytotoxicity against human NCI-H226 cells assessed as cell growth at 10 uM; in short: as §2
# SF-295 = experiment: Cytotoxicity against human SF295 cells assessed as cell growth at 10 uM; in short: as §2
# A498 = experiment: Cytotoxicity against human A498 cells assessed as cell growth at 10 uM; in short: as §1
# SK-MEL-2 = experiment: Cytotoxicity against human SK-MEL-2 cells assessed as cell growth at 10 uM; in short: as §2
# PC-3 = experiment: Cytotoxicity against human PC3 cells assessed as cell growth at 10 uM; in short: as §2
# SW-620 = experiment: Cytotoxicity against human SW620 cells assessed as cell growth at 10 uM; in short: as §2
# HCT-116 = experiment: Cytotoxicity against human HCT116 cells assessed as cell growth at 10 uM; in short: as §1
# HT-29 = experiment: Cytotoxicity against human HT-29 cells assessed as cell growth at 10 uM; in short: as §1
# HCC 2998 = experiment: Cytotoxicity against human HCC2998 cells assessed as cell growth at 10 uM; in short: as §1
# MDA-MB-435 = experiment: Cytotoxicity against human MDA-MB-435 cells assessed as cell growth at 10 uM; in short: as §2
# TK-10 = experiment: Cytotoxicity against human TK10 cells assessed as cell growth at 10 uM; in short: as §2
# DU-145 = experiment: Cytotoxicity against human DU145 cells assessed as cell growth at 10 uM; in short: as §1
# Malme-3M = experiment: Cytotoxicity against human MALME-3M cells assessed as cell growth at 10 uM; in short: as §2
# UACC-62 = experiment: Cytotoxicity against human UACC62 cells assessed as cell growth at 10 uM; in short: as §2
# U-251 = experiment: Cytotoxicity against human U251 cells assessed as cell growth at 10 uM; in short: as §2
# K562 = experiment: Cytotoxicity against human K562 cells assessed as cell growth at 10 uM; in short: as §1
# A549 = experiment: Cytotoxicity against human A549 cells assessed as cell growth at 10 uM; in short: as §1
# NCI-H522 = experiment: Cytotoxicity against human NCI-H522 cells assessed as cell growth at 10 uM; in short: as §2
# MDA-MB-231 = experiment: Cytotoxicity against human MDA-MB-231 cells assessed as cell growth at 10 uM; in short: as §2
# OVCAR-5 = experiment: Cytotoxicity against human OVCAR5 cells assessed as cell growth at 10 uM; in short: as §2
# RXF 393 = experiment: Cytotoxicity against human RXF393 cells assessed as cell growth at 10 uM; in short: as §2
# BT-549 = experiment: Cytotoxicity against human BT549 cells assessed as cell growth at 10 uM; in short: as §1
# SK-OV-3 = experiment: Cytotoxicity against human SKOV3 cells assessed as cell growth at 10 uM; in short: as §2
# HOP-62 = experiment: Cytotoxicity against human HOP62 cells assessed as cell growth at 10 uM; in short: as §1
# NCI-H23 = experiment: Cytotoxicity against human NCI-H23 cells assessed as cell growth at 10 uM; in short: as §2
# SN12C = experiment: Cytotoxicity against human SN12C cells assessed as cell growth at 10 uM; in short: as §2
smiles,measurement,setting,value
COc1cc(C)cc(-c2nn(CC#N)cc2-c2ccnc(-c3ccc(Oc4ccccc4)cc3)c2)c1,growth at 10 µM,HOP-92,85.5%
same,growth at 10 µM,LOX IMVI,98%
same,growth at 10 µM,IGROV-1,94.9%
same,growth at 10 µM,SK-MEL-28,104%
same,growth at 10 µM,HCT-15,71%
same,growth at 10 µM,NCI-H226,66.5%
same,growth at 10 µM,SF-295,95.1%
same,growth at 10 µM,A498,85.3%
same,growth at 10 µM,SK-MEL-2,85.2%
same,growth at 10 µM,PC-3,91.9%
same,growth at 10 µM,SW-620,98.6%
same,growth at 10 µM,HCT-116,81.8%
same,growth at 10 µM,HT-29,73.9%
same,growth at 10 µM,HCC 2998,93.9%
same,growth at 10 µM,MDA-MB-435,98.1%
same,growth at 10 µM,TK-10,88.6%
same,growth at 10 µM,DU-145,105%
same,growth at 10 µM,Malme-3M,112%
same,growth at 10 µM,UACC-62,65.8%
same,growth at 10 µM,U-251,88.4%
same,growth at 10 µM,K562,88%
same,growth at 10 µM,A549,85.8%
same,growth at 10 µM,NCI-H522,72.5%
same,growth at 10 µM,MDA-MB-231,88.6%
same,growth at 10 µM,OVCAR-5,90.2%
same,growth at 10 µM,RXF 393,64.2%
same,growth at 10 µM,BT-549,96.3%
same,growth at 10 µM,SK-OV-3,95.4%
same,growth at 10 µM,HOP-62,96.1%
same,growth at 10 µM,NCI-H23,88.3%
same,growth at 10 µM,SN12C,84.8%
